These results are taken from ChEMBL document CHEMBL3865799, “Synthesis of a series of novel dihydroartemisinin monomers and dimers containing chalcone as a linker and their anticancer activity” (Eur J Med Chem, 2016).

Structures are written as SMILES.

Data set [1] is described as follows: Cytotoxicity against human LS180 cells assessed as cell growth inhibition after 48 hrs by MTT assay. The format is functional, cell-based. The note with it: LS180, 48 h. In outline:
(§1)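 Adherent lines at 70–75% confluence, grown at 37 °C in 5% CO2 with 10% FCS. Exposed 48 h to compound in DMSO (vehicle <0.2% v/v). MTT dye added 3 h before termination; formazan dissolved in DMSO, OD 570 nm with 620 nm reference. Growth inhibition expressed as % of untreated; IC50 taken from the dose series.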
For orientation: Tetrazolium assays rely on reduction of a dye to a coloured formazan, in cell work by metabolically active cells.

Data set [2] can be described thus: Cytotoxicity against human HepG2 cells assessed as cell growth inhibition after 48 hrs by MTT assay. The format is functional, cell-based. The note with it: HepG2, 48 h. In outline:
as §1

Data set [3] is described as follows: Cytotoxicity against human HepG2 cells assessed as cell growth inhibition at 30 uM after 48 hrs by MTT assay. In kind it is functional. The note with it: HepG2, 48 h, read-out: GI. The essentials:
as §1

The nature of data set [4]: Lipophilicity, log P of the compound. The format is physicochemical. The note with it: octanol/water.
The nature of data set [5]: Cytotoxicity against human LS180 cells assessed as cell growth inhibition at 30 uM after 48 hrs by MTT assay. The format is functional. The note with it: LS180, 48 h, read-out: GI. In outline: as §1
The nature of data set [6]: Cytotoxicity against human PC3 cells assessed as cell growth inhibition at 50 uM after 48 hrs by MTT assay. In kind it is functional. As to conditions: PC-3, 48 h, read-out: GI. In outline:
as §1

Data set [7] can be described thus: Cytotoxicity against human LS180 cells assessed as cell growth inhibition at 50 uM after 48 hrs by MTT assay. The format is functional. The note with it: LS180, 48 h, read-out: GI. The essentials: as §1
The nature of data set [8]: Cytotoxicity against human HepG2 cells assessed as cell growth inhibition at 50 uM after 48 hrs by MTT assay. The note with it: HepG2, 48 h, read-out: GI. The format is functional. In outline: as §1
Data set [9] can be described thus: Cytotoxicity against human MIAPaCa2 cells assessed as cell growth inhibition at 50 uM after 48 hrs by MTT assay. The format is functional. As to conditions: MIA PaCa-2, 48 h, read-out: GI. The essentials: as §1
The nature of data set [10]: Cytotoxicity against human HL60 cells assessed as cell growth inhibition at 30 uM after 48 hrs by MTT assay. The format is functional. As to conditions: HL-60, 48 h, read-out: GI. The essentials:
(§2)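 HL-60 suspension cells, 1.5 × 10^4 per well, grown at 37 °C in 5% CO2 with 10% FCS. Treated 48 h with compound in DMSO (vehicle <0.2% v/v). MTT added 3 h before the end. Formazan dissolved in DMSO and read at 570 nm (reference 620 nm). % growth inhibition computed against untreated cells; IC50 taken from the concentration series.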

The nature of data set [11]: Cytotoxicity against human PC3 cells assessed as cell growth inhibition at 30 uM after 48 hrs by MTT assay. The note with it: PC-3, 48 h, read-out: GI. The format is functional. In outline: as §1
Data set [12] can be described thus: Cytotoxicity against human MIAPaCa2 cells assessed as cell growth inhibition at 30 uM after 48 hrs by MTT assay. In kind it is functional. The note with it: MIA PaCa-2, 48 h, read-out: GI. In outline: as §1
Data set [13] can be described thus: Aqueous solubility of the compound at pH 7. The format is physicochemical.
Data set [14] in a line: Cytotoxicity against human HL60 cells assessed as cell growth inhibition at 50 uM after 48 hrs by MTT assay. The format is functional. As to conditions: HL-60, 48 h, read-out: GI. The essentials:
as §2

The term IC50 denotes the point on the concentration scale where inhibition reaches its midpoint. On to `COc1cccc2c1C(=O)c1c(O)c3c(c(O)c1C2=O)C[C@@](O)(C(=O)CO)C[C@@H]3O[C@H]1C[C@H](N)[C@H](O)[C@H](C)O1` [DOXORUBICIN], for which the figures for the IC50 in [1] and in data set [2] were 840 nM and 540 nM, respectively.

The term logP denotes the decadic logarithm of the partition coefficient of the neutral form, usually between octanol and water. By solubility is commonly meant the concentration that dissolves in the medium under given conditions. Read a low solubility as a poorly soluble substance. On to `C[C@H]1[C@@H](OCCOc2ccc(/C=C/C(=O)c3ccc(Cl)cc3)cc2)O[C@@H]2O[C@@]3(C)CC[C@H]4[C@H](C)CC[C@@H]1[C@@]24OO3`, for which the inhibition of growth at 30 µM in data set [3] was determined as 19.7%; in [5] it was 42.1%; in data set [10], 89.4%; in data set [11], 38.7%; in data set [12], 54.4%. In addition, the log partition coefficient (logP) in data set [4] fell in the range of 5.34 to 7.45. In addition, the inhibition of growth at 50 µM in data set [6] was 41.8%; in [7], 45.6%; in [8] it was 25.1%; in data set [9] it was 62.8%; in data set [14], 93.2%. This compound yielded a solubility in [13] of less than 10 µg/mL.

Consider `Cc1cc(C(=O)/C=C/c2ccc(OCCO[C@H]3O[C@@H]4O[C@@]5(C)CC[C@H]6[C@H](C)CC[C@@H]([C@H]3C)[C@@]46OO5)cc2)ccc1OCCO[C@H]1O[C@@H]2O[C@@]3(C)CC[C@H]4[C@H](C)CC[C@@H]([C@H]1C)[C@@]24OO3`, for which the inhibition of growth at 30 µM in [3] turned out to be 13.6%; in data set [5] it was 7.1%; in [10], 68.9%; in [11], 6.4%; in data set [12] it was 44.3%. Further, the logP in data set [4] lay within 5.34 to 7.45. Further, the inhibition of growth at 50 µM in [6] turned out to be 23.5%; in [7] it was 23.5%; in data set [8], 20.7%; in data set [9], 49.2%; in data set [14], 70.4%. In [13], the solubility is less than 10 µg/mL.

As to `COc1ccc(/C=C/C(=O)c2ccc(OCCO[C@H]3O[C@@H]4O[C@@]5(C)CC[C@H]6[C@H](C)CC[C@@H]([C@H]3C)[C@@]46OO5)cc2)c(OC)c1`, the inhibition of growth at 30 µM in data set [3] amounted to 18.2%; in data set [5], 27.5%; in data set [10], 83.5%; in data set [11] it was 38.2%; in [12], 24.8%. Besides, in [4], the logP is 5.34 to 7.45. Besides, the inhibition of growth at 50 µM was found to be 46.9% in data set [6]; 29.6% in [7]; 25.1% in [8]; 41.7% in [9]; 85.7% in data set [14]. This compound also registered a solubility in [13] of less than 10 µg/mL.
